Where a name gives a salt, the structure may show the parent alone.
What follows are compounds tested against Kir6.1/SUR2B channel (Rattus norvegicus, UniProt Q63664) (assay: whole-cell voltage clamp, HEK293).
Type: cell-based
Summary of the method: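 Rat Kir6.1 and SUR2B co-expressed in HEK293 with GFP marker, whole-cell patched at room temperature, holding 0 mV, 600-ms steps to -80 mV, symmetric 145 mM K+. Bath: K-gluconate/KCl, EGTA, glucose, HEPES pH 7.4. Pipette adds 1 mM K2ATP, 0.5 mM NaADP and 1 mM MgCl2. Plateau current normalized to the pinacidil/glibenclamide window. IC50 from Hill fit.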

Kir6.1/SUR2B channel, sequence (Q63664 whole entry): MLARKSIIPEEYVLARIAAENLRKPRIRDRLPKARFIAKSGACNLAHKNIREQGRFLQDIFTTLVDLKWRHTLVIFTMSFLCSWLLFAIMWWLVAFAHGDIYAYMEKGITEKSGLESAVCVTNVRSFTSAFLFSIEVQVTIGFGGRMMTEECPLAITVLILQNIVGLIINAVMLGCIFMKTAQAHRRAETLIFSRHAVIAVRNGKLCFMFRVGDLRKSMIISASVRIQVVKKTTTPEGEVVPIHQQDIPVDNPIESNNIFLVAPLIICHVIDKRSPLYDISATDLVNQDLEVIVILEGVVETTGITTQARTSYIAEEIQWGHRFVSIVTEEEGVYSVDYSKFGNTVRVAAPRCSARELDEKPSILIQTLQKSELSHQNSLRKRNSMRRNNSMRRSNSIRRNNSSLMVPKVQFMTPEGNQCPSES
Kir6.1/SUR2B channel, sequence (P70170 whole entry partner): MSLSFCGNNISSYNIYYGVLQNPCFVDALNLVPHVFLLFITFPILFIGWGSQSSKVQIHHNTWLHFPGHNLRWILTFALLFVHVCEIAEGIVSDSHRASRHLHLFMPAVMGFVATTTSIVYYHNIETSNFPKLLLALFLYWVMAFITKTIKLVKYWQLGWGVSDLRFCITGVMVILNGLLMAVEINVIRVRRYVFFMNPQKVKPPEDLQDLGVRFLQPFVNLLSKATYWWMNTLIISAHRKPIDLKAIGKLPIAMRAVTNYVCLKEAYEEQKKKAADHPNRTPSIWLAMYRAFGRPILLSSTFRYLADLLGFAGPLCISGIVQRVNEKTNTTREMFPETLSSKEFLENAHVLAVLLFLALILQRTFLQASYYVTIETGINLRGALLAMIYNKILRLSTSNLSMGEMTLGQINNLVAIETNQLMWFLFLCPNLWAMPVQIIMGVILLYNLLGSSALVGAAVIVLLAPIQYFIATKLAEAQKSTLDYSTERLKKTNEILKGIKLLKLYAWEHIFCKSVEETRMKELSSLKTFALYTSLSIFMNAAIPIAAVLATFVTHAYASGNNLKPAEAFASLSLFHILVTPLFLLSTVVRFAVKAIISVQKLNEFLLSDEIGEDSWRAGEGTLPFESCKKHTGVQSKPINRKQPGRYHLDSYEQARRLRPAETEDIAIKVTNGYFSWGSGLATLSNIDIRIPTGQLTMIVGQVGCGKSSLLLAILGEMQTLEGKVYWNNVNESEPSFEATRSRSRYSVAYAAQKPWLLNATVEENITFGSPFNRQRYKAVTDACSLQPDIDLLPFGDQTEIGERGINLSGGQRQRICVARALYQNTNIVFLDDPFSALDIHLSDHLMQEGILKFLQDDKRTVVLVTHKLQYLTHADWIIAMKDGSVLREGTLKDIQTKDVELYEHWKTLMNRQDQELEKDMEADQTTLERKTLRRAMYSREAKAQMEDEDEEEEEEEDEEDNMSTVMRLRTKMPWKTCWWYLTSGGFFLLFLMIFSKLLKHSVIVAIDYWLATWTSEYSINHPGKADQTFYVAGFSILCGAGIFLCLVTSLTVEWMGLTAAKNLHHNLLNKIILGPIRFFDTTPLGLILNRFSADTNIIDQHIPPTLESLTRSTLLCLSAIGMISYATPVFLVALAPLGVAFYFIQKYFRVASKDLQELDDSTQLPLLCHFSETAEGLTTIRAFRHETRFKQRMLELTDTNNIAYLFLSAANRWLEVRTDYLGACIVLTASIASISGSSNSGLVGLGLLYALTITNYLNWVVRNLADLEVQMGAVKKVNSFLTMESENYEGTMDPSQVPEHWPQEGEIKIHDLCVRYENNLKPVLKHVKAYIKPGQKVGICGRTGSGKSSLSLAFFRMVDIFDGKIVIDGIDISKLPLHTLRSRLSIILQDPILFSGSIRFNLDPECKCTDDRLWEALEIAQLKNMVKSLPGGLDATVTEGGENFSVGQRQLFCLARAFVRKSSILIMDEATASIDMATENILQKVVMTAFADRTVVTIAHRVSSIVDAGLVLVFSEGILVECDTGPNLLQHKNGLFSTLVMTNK

Q: `O=C1NC(=O)C(Cc2ccc3c(c2)CC[C@H](Cc2ccccc2)O3)S1` (stereo partly drawn) [Englitazone, 5-[(2-benzyl-3,4-dihydro-2H-chromen-6-yl)methyl]-1,3-thiazolidine-2,4-dione] was tested. Which IC50 did it give?
A: The IC50 was 7 µM.

Q: `CN(CCOc1ccc(CC2SC(=O)NC2=O)cc1)c1ccccn1` (stereo not drawn) [Rosiglitazone, 5-[[4-[2-[methyl(pyridin-2-yl)amino]ethoxy]phenyl]methyl]-1,3-thiazolidine-2,4-dione] was tested. Which IC50 did it give?
A: The IC50 was 12 µM.

Q: How did the IC50 turn out when `Cc1ccc(C)c(OCCCC(C)(C)C(=O)O)c1` [Gemfibrozil, 5-(2,5-dimethylphenoxy)-2,2-dimethylpentanoic acid] was run?
A: The IC50 was 290 µM.

Q: `CCc1ccc(C(=O)COc2ccc(CC3SC(=O)NC3=O)cc2)nc1` (stereo not drawn) [Cay10415, 5-[[4-[2-(5-ethylpyridin-2-yl)-2-oxoethoxy]phenyl]methyl]-1,3-thiazolidine-2,4-dione] was tested. Which IC50 did it give?
A: The IC50 was 15 µM.

Q: `Cc1oc(-c2ccccc2)nc1CCC(=O)c1ccc(CC2SC(=O)NC2=O)cc1` (stereo not drawn) [Darglitazone, 5-[[4-[3-(5-methyl-2-phenyl-1,3-oxazol-4-yl)propanoyl]phenyl]methyl]-1,3-thiazolidine-2,4-dione] was tested. Which IC50 did it give?
A: Its IC50 is 25 µM.

Q: `CC1(COc2ccc(CC3SC(=O)NC3=O)cc2)CCCCC1` (stereo not drawn) [Ciglitazone, 5-[[4-[(1-methylcyclohexyl)methoxy]phenyl]methyl]-1,3-thiazolidine-2,4-dione] was tested. Which IC50 did it give?
A: The IC50 was 120 µM.

Q: For `O=C1NC(=O)/C(=C/c2ccc3nccnc3c2)S1` [AS605240, (5Z)-5-(quinoxalin-6-ylmethylidene)-1,3-thiazolidine-2,4-dione], which IC50 is on record?
A: Its IC50 is 60 µM.

Q: With `Cc1cc(SCc2sc(-c3ccc(C(F)(F)F)cc3)nc2C)ccc1OCC(=O)O` [GW501516, 2-[2-methyl-4-[[4-methyl-2-[4-(trifluoromethyl)phenyl]-1,3-thiazol-5-yl]methylsulfanyl]phenoxy]acetic acid] as the compound, how does the IC50 read?
A: The IC50 was 120 µM.

Q: `O=C1NC(=O)/C(=C/c2ccc(-c3ccc(F)cc3O)o2)S1` [AS-252424, (5Z)-5-[[5-(4-fluoro-2-hydroxyphenyl)furan-2-yl]methylidene]-1,3-thiazolidine-2,4-dione] was tested. Which IC50 did it give?
A: Its IC50 is 4 µM.

Q: `CCc1ccc(CCOc2ccc(CC3SC(=O)NC3=O)cc2)nc1` (stereo not drawn) [Pioglitazone, 5-[[4-[2-(5-ethylpyridin-2-yl)ethoxy]phenyl]methyl]-1,3-thiazolidine-2,4-dione] was tested. Which IC50 did it give?
A: Its IC50 is 95 µM.

Q: Which IC50 does the source give for `CCOc1ccc(C=C2SC(=O)N(CCN)C2=O)cc1` [A6355, 3-(2-aminoethyl)-5-[(4-ethoxyphenyl)methylidene]-1,3-thiazolidine-2,4-dione hydrochloride] here?
A: The IC50 was 8 µM.

Q: `Cc1cc(SCc2sc(-c3ccc(C(F)(F)F)c(F)c3)nc2C)ccc1OCC(=O)O` [GW0742, 2-[4-[[2-[3-fluoro-4-(trifluoromethyl)phenyl]-4-methyl-1,3-thiazol-5-yl]methylsulfanyl]-2-methylphenoxy]acetic acid] was tested. Which IC50 did it give?
A: The IC50 was 80 µM.

Q: Which IC50 does the source give for `Cc1c(C)c2c(c(C)c1O)CCC(C)(COc1ccc(CC3SC(=O)NC3=O)cc1)O2` (stereo not drawn) [Troglitazone, 5-[[4-[(6-hydroxy-2,5,7,8-tetramethyl-3,4-dihydrochromen-2-yl)methoxy]phenyl]methyl]-1,3-thiazolidine-2,4-dione] here?
A: Its IC50 is 100 µM.

Q: For `CC(C)OC(=O)C(C)(C)Oc1ccc(C(=O)c2ccc(Cl)cc2)cc1` [Fenofibrate, propan-2-yl 2-[4-(4-chlorobenzoyl)phenoxy]-2-methylpropanoate], which IC50 is on record?
A: The IC50 was 80 µM.

Q: With `O=C1NC(=O)C(Cc2ccc(O)cc2)S1` (stereo not drawn) [CDS005865, 5-(4-hydroxybenzyl)-2,4-thiazolidinedione] as the compound, how does the IC50 read?
A: Its IC50 is > 100 µM.
